Activity calls are given as the source filed them. The calls are words filed in the database; no cut-off is given here.
Experiments:
HL-60 [1] = assay: Cytotoxicity against human HL60 cells after 5 days by MTT assay; assay type: functional; details: HL-60, 120 h
[2] = Antioxidant activity assessed as free radical scavenging activity by lipid peroxidation assay; assay type: functional
Procedure, shortened: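 Lipid peroxidation system initiated with 400 mM FeCl3 and 200 mM L-ascorbic acid (stock levels as printed). Test compound added at several concentrations; control without compound. Incubated 37 °C, 60 min. Stopped with 0.25 N HCl / 1.5% TCA / 0.375% thiobarbituric acid, boiled 15 min, cooled, centrifuged. Absorbance read at 532 nm; percent inhibition versus control used to derive EC50.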

[3] = Cytotoxicity against human PBMC cells after 5 days by MTT assay; assay type: cell-based
Procedure, shortened: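 Cells seeded at 3 × 10^5 cells/mL in 96-well plates and kept at 37 °C in humidified 5% CO2 with test compound for 5 days. PBMC came from healthy donors. Viability read by MTT; CC50 calculated. Mean ± SD of three independent experiments, Student t-test.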

HL-60 [4] = assay: Induction of apoptosis in human HL60 cells assessed as fragmentation of DNA after 48 hrs by electrophoresis; assay type: functional, cell-based
Procedure, shortened: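 HL60 cells exposed to test compound alongside untreated control. After 48 h, DNA extracted, run on 0.8% agarose gel with ethidium bromide, and fragmentation pattern imaged.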

HL-60 [5] = assay: Induction of apoptosis in human HL60 cells after 48 hrs using annexin V-propidium iodide staining by FACS analysis; assay type: functional, cell-based
Procedure, shortened: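 HL60 cells incubated with test compound at a concentration set from its CC50. Stained with FITC-Annexin V and analysed by flow cytometry, with treated-cell fluorescence compared against control cells.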

Structure (SMILES) | CC50 (HL-60 [1]) [µM] | EC50 [2] [µM] | CC50 at 120 h [3] [µM] | Activity (HL-60 [4]) | Activity (HL-60 [5])
O=c1[nH]cc(F)c(=O)[nH]1 [FLUOROURACIL] | 0.07 | – | – | – | –
COc1ccc2c(c1)OC(c1ccc(Cl)cc1)C(c1ccccc1)C2=O (centres undefined) | 2410 | 165 | > 2500 | Active | –
COc1ccc2c(c1)OC(c1cccc([N+](=O)[O-])c1)C(c1ccccc1)C2=O (centres undefined) | > 2500 | 130 | > 2500 | Active | –
COc1ccc2c(c1)OC(c1ccc([N+](=O)[O-])cc1)C(c1ccccc1)C2=O (centres undefined) | 73.2 | > 2500 | 595 | Active | –
COc1ccc2c(c1)OC(c1ccccc1)C(c1ccccc1)C2=O (centres undefined) | 2330 | 500 | > 2500 | Active | –
CCOc1ccc2c(c1)OC(c1ccc([N+](=O)[O-])cc1)C(c1ccccc1)C2=O (centres undefined) | 203 | > 2500 | 1360 | Active | –
COc1ccc2c(c1)OCC(c1ccccc1)C2=O (centres undefined) | 82.6 | 965 | 521 | Active | –
CCOc1ccc2c(c1)OC(c1ccc(Cl)cc1)C(c1ccccc1)C2=O (centres undefined) | 514 | 578 | > 2500 | Active | –
CCOc1ccc2c(c1)OC(c1cccc([N+](=O)[O-])c1)C(c1ccccc1)C2=O (centres undefined) | > 2500 | 193 | > 2500 | Active | –
O=C1O[C@H]([C@@H](O)CO)C(O)=C1O [ASCORBIC ACID] | – | 754 | – | – | –
COc1ccc2cc3[n+](cc2c1OC)CCc1cc2c(cc1-3)OCO2 | – | – | – | – | Active
CCOc1ccc2c(c1)OC(c1ccccc1)C(c1ccccc1)C2=O (centres undefined) | > 2500 | 877 | > 2500 | Active | –

— ChEMBL document CHEMBL1165893, “Synthesis, anticancer and antioxidant activities of 7-methoxyisoflavanone and 2,3-diarylchromanones” (Eur J Med Chem, 2010)
